Calls of active or inactive are those of the source. No cut-off for these calls is given here.
Tests used:
[1] = system: Staphylococcus aureus; experiment: Antibacterial activity against methicillin-resistant Staphylococcus aureus clinical isolate 1-may after 16 to 20 hrs by broth microdilution method; assay type: functional
Method in brief: (§1)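 CLSI broth microdilution in Mueller-Hinton broth. A 4-6 h culture was diluted to about 10⁶ CFU/mL and mixed 1:1 with compound dilutions prepared at 256 to 0.5 µg/mL from aqueous stocks. Plates were incubated at 37 °C for 16-20 h and read visually for MIC. Each concentration was run in duplicate, and the experiment was repeated at least twice. Vancomycin and meropenem were comparators.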

[2] = system: Escherichia coli; experiment: Antibacterial activity against drug-resistant NDM1 producing Escherichia coli clinical isolate EA-14-61 after 16 to 20 hrs by broth microdilution method; assay type: functional; method in brief: as §1
[3] = system: Escherichia coli; experiment: Antibacterial activity against drug-resistant NDM1 producing Escherichia coli clinical isolate EC-13-49 after 16 to 20 hrs by broth microdilution method; assay type: functional; method in brief: as §1
[4] = system: Escherichia coli; experiment: Antibacterial activity against drug-resistant NDM1 producing Escherichia coli clinical isolate CF-15-61 after 16 to 20 hrs by broth microdilution method; assay type: functional; method in brief: as §1
[5] = system: Klebsiella pneumoniae; experiment: Antibacterial activity against drug-resistant carbapenemase producing Klebsiella pneumoniae clinical isolate KP-14-4 after 16 to 20 hrs by broth microdilution method; assay type: functional; method in brief: as §1
[6] = system: Staphylococcus aureus; experiment: Antibacterial activity against methicillin-resistant Staphylococcus aureus clinical isolate 1104060 after 16 to 20 hrs by broth microdilution method; assay type: functional; method in brief: as §1
[7] = system: Escherichia coli; experiment: Antibacterial activity against drug-resistant NDM1 producing Escherichia coli clinical isolate Ecl-13-62 after 16 to 20 hrs by broth microdilution method; assay type: functional; method in brief: as §1
[8] = system: Klebsiella pneumoniae; experiment: Antibacterial activity against drug-resistant carbapenemase producing Klebsiella pneumoniae clinical isolate KP-14-5 after 16 to 20 hrs by broth microdilution method; assay type: functional; method in brief: as §1
[9] = system: Escherichia coli; experiment: Induction of cytoplasmic membrane depolarization in Escherichia coli ATCC 25922 at 10 to 20 ug/ml measured every 2 mins for 12 mins by DiSC35 dye-based fluorescence assay; assay type: functional, organism-based
Method in brief: (§2)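 Mid-log cells (~10⁸ CFU/mL) were suspended in PBS (S. aureus) or HEPES/glucose/KCl with EDTA (E. coli). They were preloaded with DiSC3(5) for 30 min (S. aureus) or 40 min (E. coli), and baseline fluorescence was read for 8 min. Compound was added to 20 µg/mL final, and fluorescence (ex 622/em 670 nm) was read every 2 min for 12 min. Water served as control.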

[10] = system: Staphylococcus aureus; experiment: Antibacterial activity against methicillin-resistant Staphylococcus aureus clinical isolate 0831010 after 16 to 20 hrs by broth microdilution method; assay type: functional; method in brief: as §1
[11] = system: Klebsiella pneumoniae; experiment: Antibacterial activity against drug-resistant carbapenemase producing Klebsiella pneumoniae clinical isolate KP-14-2 after 16 to 20 hrs by broth microdilution method; assay type: functional; method in brief: as §1
[12] = system: Enterococcus faecalis; experiment: Antibacterial activity against Enterococcus faecalis ATCC 29212 after 16 to 20 hrs by broth microdilution method; assay type: functional
Method in brief: (§3)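 Broth microdilution per CLSI. Bacteria grown 4-6 h (about 10⁸ CFU/mL), then diluted to about 10⁶ CFU/mL. Medium: Mueller-Hinton broth, except Luria-Bertani broth for E. coli. Compounds in sterile water, twofold series 256-0.5 µg/mL, mixed 1:1 with inoculum, 37 °C for 16-20 h. MIC is the lowest concentration without visible growth. Duplicate wells; experiment repeated at least twice.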

[13] = system: Klebsiella pneumoniae; experiment: Antibacterial activity against drug-resistant carbapenemase producing Klebsiella pneumoniae clinical isolate KP-14-18 after 16 to 20 hrs by broth microdilution method; assay type: functional; method in brief: as §1
[14] = system: Staphylococcus aureus; experiment: Antibacterial activity against methicillin-resistant Staphylococcus aureus clinical isolate 20131012632sau after 16 to 20 hrs by broth microdilution method; assay type: functional; method in brief: as §1
[15] = system: Staphylococcus aureus; experiment: Antibacterial activity against methicillin-resistant Staphylococcus aureus clinical isolate 0906202 after 16 to 20 hrs by broth microdilution method; assay type: functional; method in brief: as §1
[16] = system: Staphylococcus aureus; experiment: Induction of cytoplasmic membrane depolarization in Staphylococcus aureus ATCC 29213 at 10 to 20 ug/ml measured every 2 mins for 12 mins by DiSC35 dye-based fluorescence assay; assay type: functional, organism-based; method in brief: as §2
[17] = system: Staphylococcus aureus; experiment: Antibacterial activity against methicillin-resistant Staphylococcus aureus clinical isolate 20130911034sau after 16 to 20 hrs by broth microdilution method; assay type: functional; method in brief: as §1
[18] = system: Escherichia coli; experiment: Antibacterial activity against drug-resistant NDM1 producing Escherichia coli clinical isolate SM-15-84 after 16 to 20 hrs by broth microdilution method; assay type: functional; method in brief: as §1
[19] = system: Klebsiella pneumoniae; experiment: Antibacterial activity against drug-resistant carbapenemase producing Klebsiella pneumoniae clinical isolate EC-13-23 after 16 to 20 hrs by broth microdilution method; assay type: functional; method in brief: as §1
[20] = system: Escherichia coli; experiment: Induction of inner membrane permeabilization in Escherichia coli ATCC 25922 at 10 to 20 ug/ml measured every 2 mins for 12 mins by propidium iodide staining-based fluorescence assay; assay type: functional, organism-based
Method in brief: (§4)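 Mid-log cells (~10⁸ CFU/mL) were suspended in PBS (S. aureus) or HEPES/glucose/KCl (E. coli). They were preincubated with propidium iodide for 30 min (S. aureus) or 40 min (E. coli), and baseline fluorescence was read for 8 min. Compound was added to 20 µg/mL final, and fluorescence (ex 535/em 617 nm) was read every 2 min for 12 min.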

[21] = system: Staphylococcus aureus; experiment: Antibacterial activity against methicillin-resistant Staphylococcus aureus clinical isolate 1207007 after 16 to 20 hrs by broth microdilution method; assay type: functional; method in brief: as §1
[22] = system: Staphylococcus aureus; experiment: Antibacterial activity against methicillin-resistant Staphylococcus aureus clinical isolate 1105183 cono7 after 16 to 20 hrs by broth microdilution method; assay type: functional; method in brief: as §1
[23] = Hemolytic activity in sheep RBC after 1 hr; assay type: ADME, cell-based, Ovis aries, Erythrocyte; conditions: sheep red blood cells (erythrocytes)
Method in brief: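 Sheep red blood cells (150 µL suspension) mixed with 50 µL of compound dilutions (5120-10 µg/mL), 1 h at 37 °C, then centrifuged. Supernatant read at 540 nm. Percent hemolysis calculated relative to RBC-only control (0%) and 0.1% Triton X-100 (100%).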

[24] = system: Staphylococcus aureus; experiment: Antibacterial activity against Staphylococcus aureus ATCC 29213 after 16 to 20 hrs by broth microdilution method; assay type: functional; method in brief: as §3
[25] = system: Escherichia coli; experiment: Antibacterial activity against drug-resistant NDM1 producing Escherichia coli clinical isolate Ecl-14-56 after 16 to 20 hrs by broth microdilution method; assay type: functional; method in brief: as §1
[26] = system: Klebsiella pneumoniae; experiment: Antibacterial activity against drug-resistant carbapenemase producing Klebsiella pneumoniae clinical isolate KP-14-3 after 16 to 20 hrs by broth microdilution method; assay type: functional; method in brief: as §1
[27] = system: Escherichia coli; experiment: Antibacterial activity against drug-resistant NDM1 producing Escherichia coli clinical isolate 1460 after 16 to 20 hrs by broth microdilution method; assay type: functional; method in brief: as §1
[28] = system: Escherichia coli; experiment: Antibacterial activity against drug-resistant NDM1 producing Escherichia coli clinical isolate EC-14-54 after 16 to 20 hrs by broth microdilution method; assay type: functional; method in brief: as §1
[29] = system: Escherichia coli; experiment: Antibacterial activity against drug-resistant NDM1 producing Escherichia coli clinical isolate Ecl-14-59 after 16 to 20 hrs by broth microdilution method; assay type: functional; method in brief: as §1
[30] = system: Klebsiella pneumoniae; experiment: Antibacterial activity against drug-resistant carbapenemase producing Klebsiella pneumoniae clinical isolate KP-13-45 after 16 to 20 hrs by broth microdilution method; assay type: functional; method in brief: as §1
[31] = system: Escherichia coli; experiment: Antibacterial activity against drug-resistant NDM1 producing Escherichia coli clinical isolate CF-13-61 after 16 to 20 hrs by broth microdilution method; assay type: functional; method in brief: as §1
[32] = system: Escherichia coli; experiment: Antibacterial activity against drug-resistant NDM1 producing Escherichia coli clinical isolate Ecl-14-58 after 16 to 20 hrs by broth microdilution method; assay type: functional; method in brief: as §1
[33] = system: Escherichia coli; experiment: Antibacterial activity against drug-resistant NDM1 producing Escherichia coli clinical isolate KP-13-58 after 16 to 20 hrs by broth microdilution method; assay type: functional; method in brief: as §1
[34] = system: Klebsiella pneumoniae; experiment: Antibacterial activity against drug-resistant carbapenemase producing Klebsiella pneumoniae clinical isolate KP-13-55 after 16 to 20 hrs by broth microdilution method; assay type: functional; method in brief: as §1
[35] = system: Salmonella enterica; experiment: Antibacterial activity against Salmonella enterica ATCC 13076 after 16 to 20 hrs by broth microdilution method; assay type: functional; method in brief: as §3
[36] = system: Klebsiella pneumoniae; experiment: Antibacterial activity against drug-resistant carbapenemase producing Klebsiella pneumoniae clinical isolate KP-14-8 after 16 to 20 hrs by broth microdilution method; assay type: functional; method in brief: as §1
[37] = system: Staphylococcus aureus; experiment: Antibacterial activity against methicillin-resistant Staphylococcus aureus clinical isolate 1208143 after 16 to 20 hrs by broth microdilution method; assay type: functional; method in brief: as §1
[38] = system: Klebsiella pneumoniae; experiment: Antibacterial activity against drug-resistant carbapenemase producing Klebsiella pneumoniae clinical isolate KP-14-45 after 16 to 20 hrs by broth microdilution method; assay type: functional; method in brief: as §1
[39] = system: Escherichia coli; experiment: Antibacterial activity against Escherichia coli ATCC 25922 after 16 to 20 hrs by broth microdilution method; assay type: functional; method in brief: as §3
[40] = system: Staphylococcus aureus; experiment: Induction of inner membrane permeabilization in Staphylococcus aureus ATCC 29213 at 10 to 20 ug/ml measured every 2 mins for 12 mins by propidium iodide staining-based fluorescence assay; assay type: functional, organism-based; method in brief: as §4
[41] = system: Klebsiella pneumoniae; experiment: Antibacterial activity against drug-resistant carbapenemase producing Klebsiella pneumoniae clinical isolate KP-14-1 after 16 to 20 hrs by broth microdilution method; assay type: functional; method in brief: as §1
[42] = system: Klebsiella pneumoniae; experiment: Antibacterial activity against drug-resistant carbapenemase producing Klebsiella pneumoniae clinical isolate KP-13-54 after 16 to 20 hrs by broth microdilution method; assay type: functional; method in brief: as §1

For `CCCCCCCC[N+](C)(C)CC(=O)Nc1ccc(C(=O)/C=C/c2ccc(F)cc2)cc1.[Cl-]`, which MIC [1] is on record?
Its MIC is 1 mg/L.

And the MIC [2]?
Its MIC is 4 mg/L.

What about the MIC [3] of the same compound?
Its MIC is 4 mg/L.

And the MIC [4]?
The MIC was 4 mg/L.

And the MIC [5]?
The MIC was 4 mg/L.

And the MIC [6]?
The MIC was 8 mg/L.

What about the MIC [7] of the same compound?
The MIC was 4 mg/L.

And the MIC [8]?
The MIC was 4 mg/L.

And the Activity [9]?
Its Activity is “Active”.

And the MIC [10]?
Its MIC is 0.5 mg/L.

What about the MIC [11] of the same compound?
Its MIC is 16 mg/L.

What about the MIC [12] of the same compound?
The MIC was 2 mg/L.

And the MIC [13]?
The MIC was 8 mg/L.

And the MIC [14]?
The MIC was 2 mg/L.

And the MIC [15]?
The MIC was 4 mg/L.

What about the Activity [16] of the same compound?
Its Activity is “Active”.

And the MIC [17]?
The MIC was 0.5 mg/L.

And the MIC [18]?
The MIC was 16 mg/L.

What about the MIC [19] of the same compound?
Its MIC is 2 mg/L.

And the Activity [20]?
The Activity was “Active”.

And the MIC [21]?
Its MIC is 0.5 mg/L.

And the MIC [22]?
Its MIC is 1 mg/L.

And the HC50 at 1 h [23]?
The HC50 at 1 h was 83 µg/mL.

And the MIC [24]?
The MIC was 2 mg/L.

And the MIC [25]?
The MIC was 16 mg/L.

What about the MIC [26] of the same compound?
The MIC was 8 mg/L.

And the MIC [27]?
The MIC was 8 mg/L.

And the MIC [28]?
Its MIC is 16 mg/L.

And the MIC [29]?
The MIC was 4 mg/L.

And the MIC [30]?
The MIC was 4 mg/L.

What about the MIC [31] of the same compound?
The MIC was 16 mg/L.

What about the MIC [32] of the same compound?
Its MIC is 4 mg/L.

And the MIC [33]?
The MIC was 1 mg/L.

And the MIC [34]?
Its MIC is 8 mg/L.

What about the MIC [35] of the same compound?
The MIC was 4 mg/L.

What about the MIC [36] of the same compound?
Its MIC is 4 mg/L.

And the MIC [37]?
Its MIC is 2 mg/L.

And the MIC [38]?
Its MIC is 8 mg/L.

What about the MIC [39] of the same compound?
Its MIC is 2 mg/L.

What about the Activity [40] of the same compound?
Its Activity is “Active”.

What about the MIC [41] of the same compound?
Its MIC is 4 mg/L.

What about the MIC [42] of the same compound?
The MIC was 4 mg/L.
